According to PubChem BioAssay:
Records with an inconclusive call do not appear.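 The calls were made as follows, unless noted: active = RAM network inhibition above 8.4% in each of two replicates, 3 SD over the compound average; inconclusive = above 8.4% inhibition in only one replicate; inactive = 8.4% inhibition or less in each replicate.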

Columns and labels:
[1] = OD615 S. cerevisiae growth inhibition, permissive medium, pilot counter-assay, permissive growth control for S. cerevisiae lifespan shortening project (AID 705;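 active = growth inhibition above 25% in both replicates, a cutoff set 3 SD above the mean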); conditions: OD615, 24 h, at 10 µM, stronger effect = higher value
Outline: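 System – S. cerevisiae with engineered DeaD lifespan system · Buffer or medium – SC raffinose/galactose permissive medium · Schedule – cells pre-grown 4 h, then 24 h compound exposure, 30 °C humidified · Technique – culture turbidity as optical density at 615 nm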

[2] = Restrictive medium S. cerevisiae growth inhibition, OD615, pilot screen of yeast lifespan reduction project, restrictive growth control (AID 706;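 active = growth inhibition above a set limit, 3 SD over mean compound inhibition, in both replicates, cut at about 43% in these data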;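 also: modified DeaD lifespan yeast strain shifted to restrictive glucose medium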); conditions: OD615, 48 h, at 10 µM, stronger effect = higher value
Outline: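 Material: engineered S. cerevisiae DeaD strain / Medium: glucose-based CSMM-D restrictive medium / Compound: single dose of 10 µM compound final, 0.25% DMSO / Timing: 4 h pre-incubation, 48 h exposure at 30 °C / Technique: OD615 absorbance reading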

[3] = viability gain of MRP-1-high H69AR cells under doxorubicin, pilot screen, MRP-1 activator project, CellTiter-Glo, duplicate (AID 807;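 active = viability increase at or above a cutoff of the median across tested compounds plus 3 SD, cut at about 8.5% in these data, passing the limit was not always enough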;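 also: compound pretreatment 18-22 h then 72 h combined with doxorubicin; 0% = doxorubicin alone and 100% = vehicle without doxorubicin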); conditions: H69AR viability with doxorubicin, CellTiter-Glo luminescence; at 10 µM; stronger effect = higher value
[4] = growth suppression of beta-catenin knockout HCT116, pilot screen, human colon tumor cells (AID 823;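 active = cell viability at or below a set limit in both duplicate runs, the limit being the all-compound median minus 4 SD, cut at about 23% in these data, passing the limit was not always enough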;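 also: 0% = wells killed by 20 µM Hyamine and 100% = untreated DMSO cell wells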); conditions: CellTiter-Glo, 60 h, at 10 µM, stronger effect = lower value
[5] = growth suppression of PTEN-deleted HCT116, pilot screen, cell-based, HCT116 clonal line, CellTiter-Glo (AID 824;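 active = viability at or below 27.92% in each of two runs, the all-compound median minus 4 SD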;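 also: 0% = 20 µM Hyamine control and 100% = vehicle cell control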); conditions: 60 h, at 10 µM, stronger effect = lower value
[6] = RAM signaling pathway blockade in yeast – S. cerevisiae, Pdr1DBD-CYC8 efflux-inhibited sensitized strain, primary screen (AID 1298);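 also: 0% = DMSO untreated cells without growth and 100% = 10 µM 1-NA-PP1 full growth; higher means more yeast growth rescued from 5-FOA killing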; conditions: S. cerevisiae cbk1-as DSE1-URA3 strain, 5-FOA growth OD615, 2 d; at 50 µM; stronger effect = higher value

CCOc1ccc(N(CC(=O)Nc2cccc(Cl)c2)S(=O)(=O)c2c(C)noc2C)cc1
inactive: growth inhibition [1] -14.8% | growth inhibition [2] -4.69% | viability increase [3] -7.01% | viability [4] 39.2% | viability [5] 45.7% | RAM network inhibition [6] 12.6%

COc1ccc(-c2nc(-c3cccc(C(F)(F)F)c3)no2)cc1OC
inactive: growth inhibition [1] -2.88% | growth inhibition [2] 1.6% | viability increase [3] -0.18% | viability [4] 99% | viability [5] 93.3% | RAM network inhibition [6] 7.48%

Cc1ccc(OCC(=O)Nc2ccc(O)c(-c3nc4ccccc4o3)c2)cc1
inactive: growth inhibition [1] -10% | growth inhibition [2] -14.9% | viability increase [3] -7.57% | viability [4] 38.8% | viability [5] 54% | RAM network inhibition [6] 2.6%

COc1ccc(CCc2nc(-c3ccc(-n4cccc4)cc3)no2)cc1
inactive: growth inhibition [1] -20.1% | growth inhibition [2] -25.5% | viability increase [3] 1.78% | viability [4] 93.9% | viability [5] 91.6% | RAM network inhibition [6] 6.54%

CCOc1ccc(N(CC(=O)NC(C)CC)S(=O)(=O)c2c(C)noc2C)cc1 (stereo unspecified)
inactive: growth inhibition [1] -4.58% | growth inhibition [2] -11.1% | viability increase [3] -0.76% | viability [4] 99.3% | viability [5] 93.1% | RAM network inhibition [6] 2.66%

CCC(C)(C(=O)NC1CCCC1)N(CC1CCCO1)C(=O)CNC(=O)c1ccccc1 (stereo unspecified)
inactive: growth inhibition [1] -6.16% | growth inhibition [2] -12.3% | viability increase [3] -2.92% | viability [4] 98.2% | viability [5] 93% | RAM network inhibition [6] 1.24%

C=CCOC(=O)c1sc(NC(=O)c2ccco2)nc1C
inactive: growth inhibition [1] -13.2% | growth inhibition [2] -5.04% | viability increase [3] -1.25% | viability [4] 94% | viability [5] 84.6% | RAM network inhibition [6] 1.63%

COc1ccc(-n2c(SCC(=O)Nc3ccc4c(c3)OCO4)nc3c(c2=O)SCC3)cc1
inactive: growth inhibition [1] -15.7% | growth inhibition [2] -12.5% | viability increase [3] -2.51% | viability [4] 98.2% | viability [5] 81.2% | RAM network inhibition [6] 8.27%

COc1ccccc1CCNC(=O)CSc1nc(-c2ccco2)cc(C(F)(F)F)n1
inactive: growth inhibition [1] -13.3% | growth inhibition [2] -5.15% | viability increase [3] -1.65% | viability [4] 102% | viability [5] 93.7% | RAM network inhibition [6] 6.42%

CCOC(=O)N1CCN(C(=O)c2ccc(N3C(=O)c4ccccc4C3=O)cc2)CC1
inactive: growth inhibition [1] -3.96% | growth inhibition [2] -15.2% | viability increase [3] -2.58% | viability [4] 99% | viability [5] 93.6% | RAM network inhibition [6] 4.06%

COc1ccc(-c2nc(CS(=O)CC(=O)NCc3ccc(Cl)cc3)c(C)o2)cc1 (stereo unspecified)
inactive: growth inhibition [1] -11.9% | growth inhibition [2] 4.36% | viability increase [3] 0.16% | viability [4] 72.4% | viability [5] 79.9% | RAM network inhibition [6] 7.34%

CCSC1=C(C#N)C(c2cccc(O)c2)CC(=O)N1 (stereo unspecified)
inactive: growth inhibition [1] -2.26% | growth inhibition [2] -11% | viability increase [3] -1.66% | viability [4] 98.2% | viability [5] 97.1% | RAM network inhibition [6] 3.85%

Cc1ccc(Nc2ncnc3nc[nH]c23)cc1Cl
inactive: growth inhibition [1] 1.92% | growth inhibition [2] 31.3% | viability increase [3] -1.76% | viability [4] 105% | viability [5] 90.8% | RAM network inhibition [6] 4.7%

O=C(c1cccs1)N(C(=O)c1cccs1)c1ccccn1
inactive: growth inhibition [1] -5.4% | growth inhibition [2] -6.32% | viability increase [3] -1.11% | viability [4] 96.8% | viability [5] 102% | RAM network inhibition [6] 4.17%

COc1ccc(-n2c(SCC(=O)Nc3nccs3)nc3c(c2=O)SCC3)cc1
inactive: growth inhibition [1] -1.01% | growth inhibition [2] -11.5% | viability increase [3] -3.87% | viability [4] 93.2% | viability [5] 84.6% | RAM network inhibition [6] 5.95%

O=C(Nc1ccccc1-c1nc2ccccc2s1)c1ccco1
inactive: growth inhibition [1] -6.38% | growth inhibition [2] -20.9% | viability increase [3] -5.19% | viability [4] 74.7% | viability [5] 61.9% | RAM network inhibition [6] 6.4%
